This is a sample that favours compounds with a hit; in the whole collection about 3.4% have one here.
E-selectin induc – induces E-selectin expression in human endothelial cells; P16581; HUVEC E-selectin immunofluorescence imaging; normalized: neutral wells 0, TNF-alpha wells 100; activation, % at 7.58 µM; hit rate 0.37% among 260,000;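 active = mean E-selectin-positive cell signal at least 10% of the positive control, reached in at least 60% of replicates, without over 20% cell loss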
Target sequence (P16581 whole entry, looked up): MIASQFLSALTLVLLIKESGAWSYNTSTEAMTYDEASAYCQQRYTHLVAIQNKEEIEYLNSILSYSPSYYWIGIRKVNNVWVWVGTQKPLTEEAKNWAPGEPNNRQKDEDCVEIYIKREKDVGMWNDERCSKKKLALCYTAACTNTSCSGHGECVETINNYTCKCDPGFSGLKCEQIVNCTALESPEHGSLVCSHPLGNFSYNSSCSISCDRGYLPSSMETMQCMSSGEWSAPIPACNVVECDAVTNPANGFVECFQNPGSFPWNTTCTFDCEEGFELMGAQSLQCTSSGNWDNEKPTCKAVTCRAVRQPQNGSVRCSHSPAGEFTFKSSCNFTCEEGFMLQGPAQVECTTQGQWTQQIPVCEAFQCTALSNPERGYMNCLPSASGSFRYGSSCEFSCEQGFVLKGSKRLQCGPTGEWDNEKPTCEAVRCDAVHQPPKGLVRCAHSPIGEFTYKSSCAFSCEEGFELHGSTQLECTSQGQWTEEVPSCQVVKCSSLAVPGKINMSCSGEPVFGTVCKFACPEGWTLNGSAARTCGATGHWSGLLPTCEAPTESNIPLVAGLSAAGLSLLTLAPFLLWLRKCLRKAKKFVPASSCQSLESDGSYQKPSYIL
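Test system – human umbilical vein endothelial cells (HUVEC), E-selectin induction · Input – 3,000 HUVEC seeded per well · Buffer or medium – EGM-2, gelatin · Compound dosing – single-point compound dose · Detection – immunofluorescence imaging · Measure – percent E-selectin-positive cells · Controls – TNF-alpha high, DMSO low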
rRNA inh HTS – inhibits bacterial ribosomal RNA function over humanized ribosomes; GFP signal change (wild-type ribosome), % (no concentration beside the values); hit rate 1.6% among 350,000; E. coli WT GFP vs humanized-ribosome RFP mutants, fluorescence, 24 h; active compounds read low; DMSO median 0, no signal -100;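 active = significant combined selectivity score with lowered wild-type GFP, culture density cut under 30%, mutant RFP and density less affected; inactive = any of these conditions unmet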
S100A4 MyoIIA – S100A4-myosin IIA interaction inhibition | P26447 | S100A4/TAMRA-MyoIIA peptide fluorescence polarization | inhibition, % at 10.7 µM | hit rate 0.14% among 360,000;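 active = mean inhibition of at least 70% across replicates, with every replicate also reaching that level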
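Test system – S100A4 monomer (human) · Compound – single-point compound testing · Schedule – 5 min incubation before reading · Probe or stimulus – TAMRA-labelled myosin IIA heavy-chain peptide probe, 5 nM · Benchmarks – neutral control DMSO, positive control TFP · Medium – Calcium-containing HEPES buffer, pH 7.2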
AF4-AF9 inh – blocks AF4 peptide binding to human AF9. P42568. AlphaScreen, biotin-AF4 peptide binding to FLAG-AF9. inhibition, % at 10 µM. hit rate 0.47% among 350,000. AID 651704;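 active = every replicate reaching a set inhibition limit, whatever the replicate mean, cut at about 25% in these data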
SIRT5 block – inhibitors of human sirtuin-5 desuccinylase | Q9NXA8 | Purified SirT5, succinyl-peptide AMC, trypsin-coupled fluorescence | inhibition, % at 15 µM | hit rate 1.1% among 330,000; in the data active = inhibition above about 15%
ERAP1 inh – inhibitors of human ERAP1 aminopeptidase | hit rate 0.15% among 340,000 | recombinant ERAP1, Leu-AMC fluorescence, 60 min | inhibition, % at 10.7 µM;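 active = mean replicate inhibition of at least 30%, or all replicates individually reaching that 30% level; inactive = mean below 30% and not every replicate reaching it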
A number is an active result; ! = not active in a repeat.

O=S(=O)(c1ccc(F)cc1)N1CCCCN2[C@H](C1)[C@H](c1ccc(-c3ccccc3F)cc1)[C@@H]2CO was read as S100A4 MyoIIA inactive, AF4-AF9 inh inactive, SIRT5 block 16.9 and ERAP1 inh inactive.
`COc1ccccc1S(=O)(=O)N1[C@@H]2CNC[C@H]1C2c1ccc(-c2ccccc2)cc1` (some centres undefined) gave E-selectin induc inactive, rRNA inh HTS inactive, S100A4 MyoIIA inactive, AF4-AF9 inh inactive, SIRT5 block inactive and ERAP1 inh inactive.
CNC[C@H]1OCCCC[C@@H](C)Oc2ccc(NC(=O)CCC(F)(F)F)cc2C(=O)N([C@@H](C)CO)C[C@@H]1C was read as E-selectin induc inactive and rRNA inh HTS inactive.
C[C@H](CO)N1C[C@H](C)[C@@H](CN(C)C(=O)C2CC2)Oc2cc(-c3cncnc3)ccc2S1(=O)=O was read as E-selectin induc inactive and rRNA inh HTS inactive.
For C[n+]1ccc(/C=C/c2cccs2)cc1 the results were rRNA inh HTS inactive, S100A4 MyoIIA inactive, AF4-AF9 inh inactive, SIRT5 block inactive and ERAP1 inh 52.9.
For CC1(C(=O)NS(=O)(=O)c2ccc(Cl)s2)CCN1C(=O)C1(c2ccc(Cl)cc2)CCC1 (centres undefined) the results were E-selectin induc inactive, rRNA inh HTS inactive, S100A4 MyoIIA inactive, AF4-AF9 inh inactive, SIRT5 block inactive and ERAP1 inh inactive.
Screening COc1ccc(CN2CCC3CC2c2cc(-c4cccc(C)c4)ccc23)cc1 (centres undefined) returned E-selectin induc inactive, rRNA inh HTS inactive, S100A4 MyoIIA inactive, AF4-AF9 inh inactive, SIRT5 block inactive and ERAP1 inh inactive.
Screening O=C(Nc1ccccc1F)N[C@H]1CC[C@H](CC(=O)N2CCCCC2)O[C@H]1CO returned E-selectin induc inactive, rRNA inh HTS inactive, S100A4 MyoIIA inactive, AF4-AF9 inh inactive, SIRT5 block inactive and ERAP1 inh inactive.
`Cc1ccc(S(=O)(=O)N(C)C[C@H]2Oc3ccc(N(C)C)cc3C(=O)N([C@@H](C)CO)C[C@@H]2C)cc1` gave E-selectin induc 46.6, rRNA inh HTS inactive, S100A4 MyoIIA inactive, AF4-AF9 inh inactive, SIRT5 block inactive and ERAP1 inh inactive.
For O=C(C[C@H]1C=C[C@H](NC(=O)CC2CC2)[C@H](CO)O1)NCc1ccc(-c2ccccc2)cc1 the results were E-selectin induc inactive, rRNA inh HTS inactive, S100A4 MyoIIA inactive, AF4-AF9 inh inactive, SIRT5 block inactive and ERAP1 inh inactive.
For CCCCCC(O)CCCC(=O)O (centres undefined) the results were E-selectin induc inactive, S100A4 MyoIIA inactive, AF4-AF9 inh inactive, SIRT5 block inactive and ERAP1 inh inactive.
CCCCCCCCCCOC(=O)Cn1c(COc2ccccc2)[n+](C)c2ccccc21 was read as rRNA inh HTS inactive, S100A4 MyoIIA inactive, AF4-AF9 inh inconclusive, SIRT5 block inactive and ERAP1 inh 49.
Screening O=C(c1ccc2c(c1)OCO2)N1CC(=O)N2[C@@H](CO)[C@H](c3ccc(C#Cc4ccccc4)cc3)[C@@H]2C1 returned E-selectin induc inactive, rRNA inh HTS inactive, S100A4 MyoIIA 114, AF4-AF9 inh inactive, SIRT5 block inactive and ERAP1 inh inactive.
COc1ccc(C(C)=O)cc1CSc1nnnn1-c1ccc(O)cc1 was read as E-selectin induc inactive, rRNA inh HTS -48, S100A4 MyoIIA inactive, AF4-AF9 inh inactive and SIRT5 block inactive.
`O=C(C1CCCC1)N1C[C@@H]2N[C@H](C1)C2c1ccc(-c2ccccc2F)cc1` (some centres undefined) gave E-selectin induc inactive, rRNA inh HTS inactive, S100A4 MyoIIA inactive, AF4-AF9 inh inactive, SIRT5 block 25.2! and ERAP1 inh inactive.
For COc1ccc(NC(=O)Nc2ccc3c(c2)C(=O)N([C@H](C)CO)C[C@@H](C)[C@@H](CN(C)Cc2ccc(C(F)(F)F)cc2)O3)cc1 the results were E-selectin induc inactive, rRNA inh HTS inactive, S100A4 MyoIIA inactive, AF4-AF9 inh inactive, SIRT5 block 21 and ERAP1 inh inactive.

Screening results (PubChem BioAssay)
